Measurements taken from ChEMBL document CHEMBL1131232, “New azole antifungals. 3. Synthesis and antifungal activity of 3-substituted-4(3H)-quinazolinones” (J Med Chem, 1998).
Values after ≈ are worked out from the molar mass of the structure shown.

What was measured:
Candida albicans [1] = assay: (§1) In vivo antifungal activity against murine candidosis model after peroral administration with 2.5 mg/kg at various time intervals. (percent protection for 100% mortality with untreated group); type: functional; details: route oral
Procedure, shortened: (§2)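 Groups of 10 male mice were infected iv with 0.2 mL of C. albicans at 2 to 8×10^7 cfu/mL. Drug was given orally as a suspension in 1% Tween + 0.2% carboxymethylcellulose at 1, 4 and 24 h post-infection; controls got vehicle only. Survival was scored on days 3, 5, 7 and 9. Read-out was % survival on the day all untreated controls died, or on the day all mice given fluconazole at the same dose died.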

[2] = In vitro for antifungal activity against 10 yeasts; type: functional; details: read-out: MIC
Procedure, shortened: (§3)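 Agar dilution on Kimmig's agar with 0.5% glycerol, using ATCC strains or clinical isolates. Drug stocks were 800 μg/mL in 50% ethanol, tested as 2-fold dilutions from 80 to 0.03 μg/mL. Inocula were 10⁵ cfu/mL. […] Geometric means took >80 as 160 and ≤0.03 as 0.03.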

[3] = In vitro antifungal activity against 6 filamentous fungi; type: functional; details: read-out: MIC; procedure, shortened: as §3
Candida albicans [4] = assay: (§4) In vivo antifungal activity against murine candidosis model after peroral administration with 2.5 mg/kg at various time intervals. (percent protection for 100% mortality with fluconazole-treated group.); type: functional; details: route oral; procedure, shortened: as §2
Mus musculus [5] = assay: In vivo antifungal activity against murine candidosis model after peroral administration with 0.5 mg/kg at various time intervals. (percent protection for 100% mortality with fluconazole-treated group.); type: functional; details: route oral; procedure, shortened: as §2
Mus musculus [6] = assay: In vivo antifungal activity against murine candidosis model after peroral administration with 0.5 mg/kg at various time intervals. (percent protection for 100% mortality with untreated group); type: functional; details: route oral; procedure, shortened: as §2
Mus musculus [7] = assay: as §1; type: functional; details: route oral; procedure, shortened: as §2
Mus musculus [8] = assay: as §4; type: functional; details: route oral; procedure, shortened: as §2
Candida albicans [9] = assay: In vivo antifungal activity against murine candidosis model after peroral administration with 1 mg/kg at various time intervals. (percent protection for 100% mortality with fluconazole-treated group.); type: functional; details: route oral; procedure, shortened: as §2
[10] = Half-life in rats after iv administration; type: ADME, organism-based; details: rat, in vivo
Mus musculus [11] = assay: In vivo antifungal activity against murine candidosis model after peroral administration with 0.5 mg/Kg at various time intervals. (percent protection for 100% mortality with untreated group); type: functional; procedure, shortened: as §2
Candida albicans [12] = assay: The compound was tested in vitro for antifungal activity against Candida albicans.; type: functional; procedure, shortened: as §3
Candida albicans [13] = assay: In vivo antifungal activity against murine candidosis model after peroral administration with 1 mg/kg at various time intervals. (percent protection for 100% mortality with untreated group); type: functional; details: route oral; procedure, shortened: as §2
Candida albicans [14] = assay: Tested in vivo for anti-candida activity in mice model 1 (dose:0.5 mg/kg, fluconazole-treated group); type: functional
Candida albicans [15] = assay: Tested in vivo for anti-candida activity in mice model 1 (dose: 0.5 mg/kg, untreated group).; type: functional
Mus musculus [16] = assay: In vivo antifungal activity against murine candidosis model after peroral administration with 0.5 mg/Kg at various time intervals. (percent protection for 100% mortality with fluconazole-treated group.); type: functional; procedure, shortened: as §2
Mus musculus [17] = assay: In vivo antifungal activity against murine candidosis model after peroral administration with 1 mg/Kg at various time intervals. (percent protection for 100% mortality with untreated group); type: functional; procedure, shortened: as §2

SMILES | Protection (Candida albicans [1]) [%] | MIC [2] [µg/mL] | MIC [3] [µg/mL] | Protection (Candida albicans [4]) [%] | also measured
C[C@@H](n1cnc2cc(Cl)ccc2c1=O)[C@](O)(Cn1ccnc1)c1ccc(F)cc1F | 0 | 2 (≈ 4.64 µM) | 28 (≈ 65 µM) | 0 | –
CCC(CC)n1ncn(-c2ccc(N3CCN(c4ccc5c(=O)n([C@H](C)[C@](O)(Cn6cncn6)c6ccc(F)cc6F)cnc5c4)CC3)cc2)c1=O | – | 2.3 (≈ 3.24 µM) | > 80 | – | Protection (Mus musculus [5]): 0%; Protection (Mus musculus [6]): 20%
COc1cc2ncn([C@H](C)[C@](O)(Cn3cncn3)c3ccc(F)cc3F)c(=O)c2cc1OC | 0 | 7.6 (≈ 16.6 µM) | 80 (≈ 175 µM) | 0 | –
C[C@H](n1cnc2cc(Cl)ccc2c1=O)[C@@](O)(Cn1cncn1)c1ccc(F)cc1F | – | 40 (≈ 92.6 µM) | > 80 | – | Protection (Mus musculus [7]): 0%; Protection (Mus musculus [8]): 0%
C[C@@H](n1cnc2cc(F)ccc2c1=O)[C@](O)(Cn1cncn1)c1ccc(F)cc1F | – | 0.9 (≈ 2.17 µM) | 2.5 (≈ 6.02 µM) | – | Protection (Candida albicans [9]): 0%; half-life [10]: 1.4 h; Protection (Mus musculus [11]): 0%; MIC (Candida albicans [12]): < 0.03 µg/mL; Protection (Candida albicans [13]): 0%
C[C@@H](n1ncn(-c2ccc(OCC(F)(F)C(F)F)cc2)c1=O)[C@](O)(Cn1cncn1)c1ccc(F)cc1F | – | 2.6 (≈ 4.79 µM) | 8.9 (≈ 16.4 µM) | – | Protection (Candida albicans [14]): 100%; Protection (Candida albicans [15]): 100%
C[C@@H](NC(=O)c1ccc(C(F)(F)F)cc1)[C@](O)(Cn1cncn1)c1ccc(F)cc1F | – | 4.6 (≈ 10.4 µM) | 22 (≈ 50 µM) | – | Protection (Candida albicans [14]): 100%; Protection (Candida albicans [15]): 100%
C[C@@H](n1cnc2cc(Cl)ccc2c1=O)[C@](O)(Cn1cncn1)c1ccccc1F | 20 | 0.7 (≈ 1.69 µM) | 1.1 (≈ 2.66 µM) | 0 | –
C[C@@H](n1cnc2c(Cl)cccc2c1=O)[C@](O)(Cn1cncn1)c1ccc(F)cc1F | 0 | 2.5 (≈ 5.79 µM) | 45 (≈ 104 µM) | 0 | –
COc1cccc2c(=O)n([C@H](C)[C@](O)(Cn3cncn3)c3ccc(F)cc3F)cnc12 | 0 | 10 (≈ 23.4 µM) | > 80 | 0 | –
C[C@@H](n1cnc2cc(Br)ccc2c1=O)[C@](O)(Cn1cncn1)c1ccc(F)cc1F | – | 0.4 (≈ 0.84 µM) | 0.8 (≈ 1.68 µM) | – | Protection (Candida albicans [9]): 0%; Protection (Mus musculus [16]): 0%; MIC (Candida albicans [12]): < 0.03 µg/mL; Protection (Candida albicans [13]): 30%
C[C@@H](n1cnc2cc(N(C)C)ccc2c1=O)[C@](O)(Cn1cncn1)c1ccc(F)cc1F | – | 1.3 (≈ 2.95 µM) | 71 (≈ 161 µM) | – | Protection (Candida albicans [9]): 0%; Protection (Mus musculus [17]): 0%
